Assay results as given in ChEMBL document CHEMBL1123981, “Arylpiperazine derivatives as high-affinity 5-HT1A serotonin ligands” (J Med Chem, 1988).

Legend:
Type in all cases: tissue-based
[1] = target: T1, 5-hydroxytryptamine receptor 1A (Rattus norvegicus, UniProt P19327); assay: Evaluated for binding affinity towards 5-hydroxytryptamine 1A receptor in rat brain
T1 sequence (P19327 whole entry): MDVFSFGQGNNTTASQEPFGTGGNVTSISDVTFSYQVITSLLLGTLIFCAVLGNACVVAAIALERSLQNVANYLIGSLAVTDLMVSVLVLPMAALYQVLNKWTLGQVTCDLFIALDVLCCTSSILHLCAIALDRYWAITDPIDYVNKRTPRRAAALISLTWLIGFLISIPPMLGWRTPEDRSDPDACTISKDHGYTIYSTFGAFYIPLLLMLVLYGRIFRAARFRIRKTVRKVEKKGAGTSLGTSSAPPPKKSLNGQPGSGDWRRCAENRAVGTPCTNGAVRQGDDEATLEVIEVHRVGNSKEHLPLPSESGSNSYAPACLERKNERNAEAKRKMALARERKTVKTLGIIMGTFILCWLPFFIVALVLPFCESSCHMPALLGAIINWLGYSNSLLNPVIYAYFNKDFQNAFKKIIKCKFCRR

[2] = target: T2, 5-hydroxytryptamine receptor 1A (Rattus norvegicus) (UniProt P19327); assay: Hill coefficient in rat brain 5-hydroxytryptamine 1A assay
T2 sequence (whole entry): T1 sequence (P19327 whole entry)

[3] = target: T1, 5-hydroxytryptamine receptor 1A; assay: Binding affinity towards 5-hydroxytryptamine 1A receptor in rat brain
How it was run: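 Rat hippocampal membranes (male Sprague-Dawley, ca. 220 g), homogenized in 50 mM Tris-HCl/0.5 mM EDTA/10 mM MgSO4, washed, preincubated 15 min at 37 °C; 0.1 nM [3H]8-OH-DPAT with 4 mg wet tissue in Tris pH 7.7 with pargyline, ascorbate; eleven competitor concentrations; 37 °C 20 min; nonspecific with 1 μM 8-OH-DPAT; filtration, scintillation counting; Ki by Cheng–Prusoff.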

Structure (SMILES) | Ki [1] | Hill coefficient [2] | Ki [3]
COc1ccccc1N1CCNCC1 | 68 nM | 0.88 | 
O=C(NCCCCN1CCN(c2ncccn2)CC1)c1ccccc1 | 60 nM | 0.79 | 
c1cnc(N2CCNCC2)nc1 [2-PIPERAZIN-1-YL-PYRIMIDINE] | 1410 nM | 0.95 | 
Clc1cccc(N2CCNCC2)c1 [CHLOROPHENYLPIPERAZINE] | 130 nM | 0.91 | 
O=C1c2ccccc2C(=O)N1CCN1CCN(c2ccccc2)CC1 | > 10000 nM |  | 
COc1ccc(Cl)cc1N1CCNCC1 | 870 nM | 0.97 | 
O=C1c2ccccc2C(=O)N1CCCN1CCN(c2ccccc2)CC1 | 200 nM | 0.99 | 
c1ccc2cc(N3CCNCC3)ccc2c1 | 2900 nM | 1.02 | 
c1ccc(C2CCNCC2)cc1 | 1520 nM | 0.97 | 
NCCCCN1CCN(c2ccccc2)CC1 | > 6000 nM |  | 
c1ccc(N2CCNCC2)cc1 [PHENYLPIPERAZINE] | 380 nM | 0.95 | 
O=C(NCCCCN1CCN(c2ccccc2)CC1)c1ccccc1 |  | 0.82 | 11 nM
O=C1c2ccccc2C(=O)N1CCCCN1CCN(c2ccccc2)CC1 | 10 nM | 0.99 | 
CC(=O)NCCCCN1CCN(c2ccccc2)CC1 | 250 nM | 0.99 | 
O=C1c2ccccc2C(=O)N1CCCCCN1CCN(c2ccccc2)CC1 | 8.5 nM | 0.91 | 
FC(F)(F)c1cccc(N2CCNCC2)c1 | 175 nM | 0.97 | 
O=C1c2ccccc2C(=O)N1CCCCN1CCN(c2cccc3ccccc23)CC1 | 1 nM | 1.16 | 
O=C1c2ccccc2C(=O)N1CCCCN1CCN(c2ncccn2)CC1 | 36 nM | 1.03 | 
CC1(C)CC(=O)N(CCCCN2CCN(c3ncccn3)CC2)C(=O)C1 |  | 1 | 
c1ccc2c(N3CCNCC3)cccc2c1 | 11 nM | 0.85 | 
COc1ccccc1N1CCN(CCCCNC(=O)c2ccccc2)CC1 | 2 nM | 0.88 | 
